The text below walks through data of ChEMBL document CHEMBL2157989, “Synthesis and biological evaluation of antibody conjugates of phosphate prodrugs of cytotoxic DNA alkylators for the targeted treatment of cancer” (J Med Chem, 2012).

Data set [1] is described as follows: Prodrug conversion assessed as 1-[S]-(Chloromethyl)-5-hydroxy-3-{{5-[5-(4-methyldithio-3,3- dimethyl butyryl)indol-2-yl-carbonyl amino]indole-2-yl}carbonyl}- 1,2-dihydro-3H-benz[e]indole formation in presence of porcine mucosa alkaline phosphatase at pH 7.4. In kind it is physicochemical. The following applies: pig, isolated protein.
Data set [2] is described as follows: Solubility of the compound in 5% DMA and 95% buffer at pH 7 at 1.5 mg sonicated for 45 mins followed by centrifugation for 45 mins by UV/Vis spectroscopy. In kind it is physicochemical. Summed up: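 For buffers with 5% or less DMA, a 50 mM stock of compound in DMA is diluted 20–100 times into pH 7.0 buffer. It is then sonicated for 45 min and centrifuged at 1400g for 45 min. Supernatant is quantified by UV/vis at 340 nm, with ε of 41500 (DC1–SR₂ compounds) or 34500 M⁻¹ cm⁻¹ (phosphate prodrugs).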

The nature of data set [3]: Solubility of the compound in 20% DMA and 80% buffer at pH 7 at 1.5 mg sonicated for 45 mins followed by centrifugation for 45 mins by UV/Vis spectroscopy. In kind it is physicochemical. Summed up:
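About 1.5 mg of compound is sonicated for 45 min in pH 7.0 buffer containing 10% or 20% DMA, then centrifuged at 1400g for 45 min. Supernatant concentration is read by UV/vis at 340 nm. ε at pH 7.0 is 41500 M⁻¹ cm⁻¹ for DC1–SR₂ compounds and 34500 M⁻¹ cm⁻¹ for phosphate prodrugs.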

Data set [4] can be described thus: Prodrug activation assessed as enzyme-mediated compound dephosphorylation in presence of human semen prostatic acid phosphatase P1649 at pH 7.4 by HPLC. The following applies: isolated protein.
Data set [5] is described as follows: Solubility in hexane at 1.5 mg sonicated for 45 mins followed by centrifugation for 45 mins by UV/Vis spectroscopy. Format: physicochemical. Particulars: 0.75 h; call rule not given here. Summed up: (§1)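 Solid compound (~1.5 mg) in the stated solvent was sonicated 45 min, then centrifuged at 1400g for 45 min. The supernatant concentration was read by UV/vis at 340 nm, using ε = 41500 M⁻¹ cm⁻¹ for the free phenols and 34500 M⁻¹ cm⁻¹ for the phosphate prodrugs (pH 7.0 values).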

The nature of data set [6]: Solubility in dichloromethane at 1.5 mg sonicated for 45 mins followed by centrifugation for 45 mins by UV/Vis spectroscopy. In kind it is physicochemical. Particulars: 0.75 h.
Data set [7] can be described thus: Solubility in ethanol at 1.5 mg sonicated for 45 mins followed by centrifugation for 45 mins by UV/Vis spectroscopy. The following applies: 0.75 h. In kind it is physicochemical. Summed up:
as §1

Data set [8] is described as follows: Solubility in DMSO at 1.5 mg sonicated for 45 mins followed by centrifugation for 45 mins by UV/Vis spectroscopy. Particulars: 0.75 h. In kind it is physicochemical. Summed up: as §1
Data set [9] is described as follows: Solubility in DMA at 1.5 mg sonicated for 45 mins followed by centrifugation for 45 mins by UV/Vis spectroscopy. Format: physicochemical. Particulars: 0.75 h. Put shortly: as §1
Data set [10] is described as follows: Solubility in DMF at 1.5 mg sonicated for 45 mins followed by centrifugation for 45 mins by UV/Vis spectroscopy. In kind it is physicochemical. The following applies: 0.75 h. Summed up:
as §1

Data set [11] can be described thus: Solubility in water containing 5% THF at 1.5 mg sonicated for 45 mins followed by centrifugation for 45 mins by UV/Vis spectroscopy. Format: physicochemical. The following applies: 0.75 h.
Data set [12] can be described thus: Solubility in water containing 5% dioxane at 1.5 mg sonicated for 45 mins followed by centrifugation for 45 mins by UV/Vis spectroscopy. Particulars: 0.75 h. In kind it is physicochemical.
Data set [13] can be described thus: Solubility in water containing 5% DMA at 1.5 mg sonicated for 45 mins followed by centrifugation for 45 mins by UV/Vis spectroscopy. In kind it is physicochemical. The following applies: 0.75 h.
Data set [14] in a line: Solubility in water containing 5% DMF at 1.5 mg sonicated for 45 mins followed by centrifugation for 45 mins by UV/Vis spectroscopy. In kind it is physicochemical. The following applies: 0.75 h.
Data set [15] in a line: Prodrug activation assessed as enzyme-mediated compound dephosphorylation in presence of bovine semen prostatic acid phosphatase P3147 at pH 7.4 by HPLC. Particulars: cattle, isolated protein.
Data set [16] in a line: Prodrug conversion assessed as 1 - [ S ] - ( Ch l o r ome t h y l ) - 5 - h y d r o x y - 3 - { { 5 - [ 5 - ( 3 -methyldithiopropionyl)indol-2-yl-carbonyl amino]indole-2-yl}- carbonyl}-1,2-dihydro-3H-benz[e]indole formation in presence of rabbit intestine alkaline phosphatase at pH 7.4. Format: physicochemical. Particulars: in vitro.
A short description of data set [17]: Prodrug conversion assessed as 1 - [ S ] - ( Ch l o r ome t h y l ) - 5 - h y d r o x y - 3 - { { 5 - [ 5 - ( 3 -methyldithiopropionyl)indol-2-yl-carbonyl amino]indole-2-yl}- carbonyl}-1,2-dihydro-3H-benz[e]indole formation in presence of porcine mucosa alkaline phosphatase at pH 7.4. In kind it is physicochemical. The following applies: pig, isolated protein.

A short description of data set [18]: Prodrug conversion assessed as 1-[S]-(Chloromethyl)-5-hydroxy-3-{{5-[5-(4-methyldithio-3,3- dimethyl butyryl)indol-2-yl-carbonyl amino]indole-2-yl}carbonyl}- 1,2-dihydro-3H-benz[e]indole formation in presence of bovine liver alkaline phosphatase at pH 7.4. Format: physicochemical. Particulars: cattle, isolated protein.
The nature of data set [19]: Prodrug conversion assessed as 1-[S]-(Chloromethyl)-5-hydroxy-3-{{5-[5-(4-methyldithio-3,3- dimethyl butyryl)indol-2-yl-carbonyl amino]indole-2-yl}carbonyl}- 1,2-dihydro-3H-benz[e]indole formation in presence of bovine kidney alkaline phosphatase at pH 7.4. Particulars: cattle, isolated protein. In kind it is physicochemical.
Data set [20] is described as follows: Prodrug conversion assessed as 1-[S]-(Chloromethyl)-5-hydroxy-3-{{5-[5-(4-methyldithio-3,3- dimethyl butyryl)indol-2-yl-carbonyl amino]indole-2-yl}carbonyl}- 1,2-dihydro-3H-benz[e]indole formation in presence of rabbit intestine alkaline phosphatase at pH 7.4. Format: physicochemical. Particulars: in vitro.

Usually solubility stands for how much of the substance goes into solution per volume. Read a high solubility as much dissolved substance.

In brackets after ≈: the same amount, converted by molar mass. Bounds are passed on as bounds.

On to `CSSCCC(=O)Nc1ccc2[nH]c(C(=O)Nc3ccc4[nH]c(C(=O)N5C[C@@H](CCl)c6c5cc(OP(=O)(O)O)c5ccccc65)cc4c3)cc2c1`, for which the Drug metabolism entry in data set [1], in data set [4], in [15], in data set [16] and in data set [17] was “Active” each time. In addition, the values for the solubility at 0.75 h in data set [2] and in [3] were 3000 µM (≈ 2290 µg/mL) and > 6000 µM, respectively. Besides, the solubility result in data set [5] was “Insoluble”; in [6], “Insoluble”; in data set [7], “Insoluble”; in data set [8] it was “soluble”; in data set [9], “soluble”; in [10], “soluble”. Also, the solubility entry in [11], in data set [12], in data set [13] and in data set [14] was “soluble” in each case.

Take `CSSC(C)(C)CCC(=O)Nc1ccc2[nH]c(C(=O)Nc3ccc4[nH]c(C(=O)N5C[C@@H](CCl)c6c5cc(OP(=O)(O)O)c5ccccc65)cc4c3)cc2c1`: the Drug metabolism entry in [1], in data set [4], in data set [15], in [18], in data set [19] and in [20] was “Active” throughout. The solubility at 0.75 h is 2900 µM (≈ 2340 µg/mL) in [2] and > 6000 µM in data set [3]. The solubility result is “Insoluble” in [5]; “Insoluble” in [6]; “Insoluble” in data set [7]; “soluble” in data set [8]; “soluble” in data set [9]; “soluble” in data set [10]. For the same compound, the solubility entry in data set [11], in [12], in data set [13] and in data set [14] was “soluble” in each case.
